Screening results: PubChem, Broad Institute
This is a sample that favours compounds with a hit; in the whole collection about 2.2% have one here.
PDI turbidity: inhibitors of human PDI, primary screen, biochemical, turbidity, single point, plate reader | Protein disulfide-isomerase (Homo sapiens), P07237 | PDI insulin aggregation turbidity, A650, 90 min | inhibition, % at 10 µM | 350,000 tested, 0.052% active | AID 588391, 2011;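 active = mean inhibition across replicates of 30% or more, whatever share of single replicates reach that level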
FN deposit inh: inhibitors of fibronectin matrix deposition, primary screen, AH1F cells, Alexa488-fibronectin fluorescence, plate reader | AH1F fibroblasts, overnight | inhibition, % at 12.6 µM | 350,000 tested, 0.086% active | AID 743247, 2014;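 active = mean inhibition across replicates of 30% or more, regardless of how many single replicates reach that level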
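Schedule: 1 h cell adhesion before compound, then overnight fibronectin incubation; test system: AH1F fibroblast monolayer depositing Alexa488-labelled fibronectin into matrix; quantity: 10000 AH1F cells per well; probe or stimulus: fluorescent fibronectin at 24 nM final; signal: fluorescence, ex 485 nm, em 525 nm; evaluation: percent inhibition as loss of matrix-bound fibronectin fluorescence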
Env fusion inh: inhibitors of HIV-1 Env-driven cell-cell fusion, primary screen, HeLa-JRFL effector, CEM21 target cells, luciferase; inhibition, % at 12.3 µM; 360,000 tested, 1.1% active;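 active = mean replicate inhibition score of at least 50 and every replicate individually at or above 50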
PvdQ inh: P. aeruginosa PvdQ acylase inhibitors, primary screen, biochemical, fluorescence, plate reader and imaging, single point | PvdQ acylase [Pseudomonas aeruginosa LESB58] | purified PvdQ acylase | inhibition, % at 10 µM | 340,000 tested, 0.063% active; in the data active = inhibition above about 30%, passing the limit was not always enough
rRNA inh HTS: reduced GFP signal of wild-type E. coli, primary screen, bacterial rRNA inhibitor project, GFP/RFP fluorescence, OD600, single point; 350,000 tested, 1.6% active; GFP signal change (wild-type ribosome), % (concentration not given with the values); E. coli WT GFP vs humanized-ribosome RFP mutants, 24 h; active compounds read low; DMSO median 0, no signal -100; AID 720706, 2013;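 active = significant combined selectivity score with lowered wild-type GFP, culture density cut under 30%, mutant RFP and density less affected; inactive = any of these conditions unmet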
ERp5 inh: inhibitors of ERp5-driven insulin aggregation, primary screen, biochemical, turbidity, absorbance 650 nm, single point | inhibition, % at 9.99 µM | 90 min | Protein disulfide-isomerase A6 (Homo sapiens), Q15084 | 350,000 tested, 0.05% active;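 active = mean replicate inhibition above about 25%, with every replicate also reaching it, limit read from the data, passing the limit was not always enough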
Target sequence (Q15084 whole entry, looked up): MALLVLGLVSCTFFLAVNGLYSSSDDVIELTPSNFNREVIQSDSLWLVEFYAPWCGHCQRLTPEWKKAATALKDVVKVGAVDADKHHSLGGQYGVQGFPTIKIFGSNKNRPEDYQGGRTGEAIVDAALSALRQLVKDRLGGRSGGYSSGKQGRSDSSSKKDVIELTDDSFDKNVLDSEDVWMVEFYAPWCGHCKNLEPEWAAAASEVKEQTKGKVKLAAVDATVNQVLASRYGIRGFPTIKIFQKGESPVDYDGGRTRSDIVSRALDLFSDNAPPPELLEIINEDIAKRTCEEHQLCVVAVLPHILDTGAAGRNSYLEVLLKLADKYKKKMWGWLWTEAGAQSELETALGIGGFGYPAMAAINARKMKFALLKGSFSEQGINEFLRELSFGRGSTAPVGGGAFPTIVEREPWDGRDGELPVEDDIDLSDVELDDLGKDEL
Each line names hits and unclear results; the compound was inactive in the other large screens; [ ] = dose if it differs, or a comment.

COc1ccc(C2=NS(=O)(=O)N(C)C(C(=O)N3C(C)CCCC3C)=C2)cc1 (configuration not stated)	none (no result: PDI turbidity, Env fusion inh)
Cc1ccc(CS(=O)Cc2ccc(C(=O)NC3CCCC(C)C3C)o2)cc1 (configuration not stated)	FN deposit inh 30
N#C/C(=N\Nc1ccc(S(=O)(=O)N2CCCCC2)cc1)C(N)=S	rRNA inh HTS -32
CC(C)C(=O)Nc1ccc(COc2ccccc2CN(Cc2ccccc2)C(=O)OC(C)(C)C)cc1	none
COc1ccc(C2/C=C\CN(C(=O)Nc3ccccc3)CC(=O)N2Cc2ccc(F)cc2)cc1 (configuration not stated)	rRNA inh HTS -27
CCc1ccc(NC2=CC(=O)C(=O)c3ccccc32)cc1	rRNA inh HTS -24
CCN1/C(=C/c2ccc3cccc(C)c3[n+]2CC)Sc2ccccc21	Env fusion inh 59 (no result: rRNA inh HTS, ERp5 inh)
CCCCNC(=O)c1cc2c(C)cc(C)cc2[nH]1	rRNA inh HTS -22
COc1cc(CN2CCCC(CO)(Cc3ccccc3F)C2)ccc1O (configuration not stated)	none
COc1ccc2c(c1)OC[C@H]1[C@H]2N2C(=O)c3cc(OC)c(OC)cc3NC(=O)[C@@]2(C)[C@H]1c1ccccc1	none
CCOC(=O)c1ccc(N2C(=O)Cc3ccccc3C2=O)cc1	none
COc1ccccc1NC(=O)N[C@@H]1CC[C@H](CC(=O)N[C@H](C)c2ccccc2)O[C@@H]1CO	Env fusion inh 75[16.7 µM] (no result: PDI turbidity, PvdQ inh)
CC(C)(C)OC(=O)N1CCc2onc(-c3ccc(Br)cc3)c2C1=O	Env fusion inh 72 (no result: PvdQ inh)
CC(C)(CNS(C)(=O)=O)SCc1ccc(Cl)cc1	rRNA inh HTS -32
Cc1ccc(CS(=O)Cc2ccc(C(=O)NC3CCCCCC3)o2)cc1 (configuration not stated)	none
Cc1onc(-c2ccccc2)c1C(=O)Nc1sc2c(c1C#N)CCC2	Env fusion inh 67 (no result: rRNA inh HTS, ERp5 inh)
Cc1ccnn1CC(=O)N/N=C/c1c[nH]c2ccccc12	rRNA inh HTS -39
O=C(/C=C/c1ccc(O)c([N+](=O)[O-])c1)c1ccc2ccccc2c1	none
COC(=O)C1=CN(C(C)c2ccccc2)C=C(C(=O)OC)C1c1cc(OC)c(OC)c(OC)c1 (configuration not stated)	rRNA inh HTS -22.0
COc1ccc(-c2nc(N=Nc3ccc(O)cc3)n[nH]2)cc1	rRNA inh HTS -27
Cc1nn(Cc2ccccc2)c(C)c1NC(=O)CSc1nc(-c2ccccc2)nc2c1cnn2-c1ccccc1	none (no result: FN deposit inh, Env fusion inh, rRNA inh HTS, ERp5 inh)
CC(C)CC#Cc1cnc2c(c1)C(=O)N([C@@H](C)CO)C[C@H](C)[C@@H](CN(C)C(=O)c1cnccn1)O2	none (no result: PDI turbidity, PvdQ inh)
C=CCNc1nc2c(c(=O)n(C)c(=O)n2C)n1CC	none
COc1ccccc1CNC(=O)CCCc1cn(C)c2ccccc12	none
